Data: ChEMBL document CHEMBL1124657, “Retinobenzoic acids. 2. Structure-activity relationships of chalcone-4-carboxylic acids and flavone-4'-carboxylic acids” (1989)
Activity calls are given as the source filed them. The rule behind the calls is not given here.

Legend:
[1] = tested on: HL-60; test: Activity relative to retinoic acid in differentiating promyelocytic leukemic HL-60 cells; format: functional, Homo sapiens
[2] = tested on: HL-60; test: Differentiation inducing activity towards human promyelocytic leukemia cell line HL-60 assayed by nitroblue tetrazolium reduction; format: functional; settings: read-out: ED50 (the source's name)
How it was run: (§1)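 HL-60 cells in RPMI1640 with 5% FCS at 37 °C, 5% CO₂; seeded about 8 × 10⁴ cells/mL and exposed 4 days to compounds from 0.2 mM ethanol stock (final ethanol below 0.5%; ethanol-only controls). Retinoic acid run concurrently. NBT reduction: 20 min at 37 °C with 0.2% NBT and TPA 200 ng/mL in PBS/medium. Formazan-positive cells counted among at least 200 cells. Wright-Giemsa morphology also scored. Five orders of concentration covered, at least three repeats. ED50 taken from NBT data.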

[3] = tested on: HL-60; test: Differentiation inducing activity towards human promyelocytic leukemia cell line HL-60 by nitroblue tetrazolium reduction assay;IA is inactive; format: functional, cell-based; how it was run: as §1
[4] = tested on: HL-60; test: Differentiation inducing activity towards human promyelocytic leukemia cell line HL-60 by nitroblue tetrazolium reduction assay;IA is Inactive; format: functional, cell-based; how it was run: as §1
[5] = tested on: HL-60; test: Differentiation inducing activity towards human promyelocytic leukemia cell line HL-60 by nitroblue tetrazolium reduction assay; IA is Inactive; format: functional, cell-based; how it was run: as §1

SMILES | Relative activity [1] | EC50 [2] [nM] | ED50 [3] | ED50 [4] | ED50 [5]
CC(C)(C)c1ccc(O)c(/C(O)=C/C(=O)c2ccc(C(=O)O)cc2)c1 | < 0.0001 | > 1000 | – | – | –
O=C(O)c1ccc(-c2cc(=O)c3ccccc3o2)cc1 | – | – | inactive | – | –
Cc1ccc(/C=C/C(=O)c2ccc3c(c2)C(C)(C)CCC3(C)C)cc1 | – | – | – | inactive | –
COc1cc2c(cc1C(=O)/C=C/c1ccc(C(=O)O)cc1)C(C)(C)CCC2(C)C | 0.35 | 3.9 | – | – | –
CCCCOC(=O)c1ccc(/C=C/C(=O)c2ccc3c(c2)C(C)(C)CCC3(C)C)cc1 | 0.063 | 27 | – | – | –
CC1(C)CCOc2ccc(C(=O)/C=C/c3ccc(C(=O)O)cc3)cc21 | < 0.0001 | > 1000 | – | – | –
CC(C)(C)c1ccc2oc(-c3ccc(C(=O)O)cc3)cc(=O)c2c1 | < 0.0001 | > 1000 | – | – | –
CC1(C)CCC(C)(C)c2cc(C(=O)/C=C/c3ccc(C(=O)O)cc3)c(O)cc21 | 1.4 | 0.15 | – | – | –
CC(C)(C)c1ccc(C(C)(C)C)c(C(=O)/C=C/c2ccc(C(=O)O)cc2)c1 | 0.021 | 45 | – | – | –
CC1(C)CCOc2c(C(=O)/C=C/c3ccc(C(=O)O)cc3)cccc21 | 0.0077 | 690 | – | – | –
COC(=O)c1ccc(-c2cc(=O)c3cc4c(cc3o2)C(C)(C)CCC4(C)C)cc1 | 8.5 | 0.48 | – | – | –
O=C(O)c1ccc(/C=C/C(=O)c2ccccc2)cc1 | – | – | – | – | inactive
COc1c(-c2ccc(C(=O)O)cc2)oc2cc3c(cc2c1=O)C(C)(C)CCC3(C)C | < 0.0001 | > 1000 | – | – | –
CC(C)(C)c1cccc(C(=O)/C=C/c2ccc(C(=O)O)cc2)c1 | 0.0081 | 160 | – | – | –
COC(=O)c1ccc(/C=C/C(=O)c2ccc3c(c2)C(C)(C)CCC3(C)C)cc1 | 0.043 | 30 | – | – | –
CC1(C)CCC(C)(C)c2cc3c(=O)c(O)c(-c4ccc(C(=O)O)cc4)oc3cc21 | 1.25 | 1.2 | – | – | –
CC1(C)CCSc2ccc(C(=O)/C=C/c3ccc(C(=O)O)cc3)cc21 | < 0.0001 | > 1000 | – | – | –
CC1(C)CCOc2cc3c(=O)cc(-c4ccc(C(=O)O)cc4)oc3cc21 | 0.017 | 250 | – | – | –

SMILES | Relative activity [1] | EC50 [2] [nM] | ED50 [3] | ED50 [4] | ED50 [5]
CC1(C)CCC(C)(C)c2cc(/C(O)=C/C(=O)c3ccc(C(=O)O)cc3)c(O)cc21 | 7.6 | 0.063 | – | – | –
O=C(O)c1ccc(C(=O)/C=C(\O)c2ccccc2O)cc1 | – | – | – | – | inactive
CC1(C)CCC(C)(C)c2cc(C(=O)/C=C/c3ccc(C(N)=O)cc3)ccc21 | < 0.0001 | > 1000 | – | – | –
COc1ccc(C(=O)/C=C/c2ccc(C(=O)O)cc2)cc1OC | – | – | – | – | inactive
CC(C)(C)c1cc(C(=O)/C=C/c2ccc(C(=O)O)cc2)cc(C(C)(C)C)c1 | 6.4 | 0.21 | – | – | –
CC1(C)CCC(C)(C)c2cc3c(=O)cc(-c4ccc(C(=O)O)cc4)oc3cc21 | 27.4 | 0.046 | – | – | –
CC1=C(/C=C/C(C)=C/C=C/C(C)=C/C(=O)O)C(C)(C)CCC1 [TRETINOIN] | 1 | 2.4 | – | – | –
CC(C)(C)c1ccc(/C(O)=C/C(=O)c2ccc(C(=O)O)cc2)c(O)c1 | 0.0023 | 560 | – | – | –
CC1(C)CCC(C)(C)c2cc(C(=O)/C=C/c3cccc(C(=O)O)c3)ccc21 | < 0.0001 | > 1000 | – | – | –
Cc1cc2c(cc1C(=O)/C=C/c1ccc(C(=O)O)cc1)C(C)(C)CCC2(C)C | 2.1 | 0.54 | – | – | –
CC1(C)CCC(C)(C)c2cc(C(=O)/C=C/c3ccc(C(=O)O)cc3)ccc21 | 2.8 | 0.64 | – | – | –
CC(C)c1ccc(C(=O)/C=C/c2ccc(C(=O)O)cc2)cc1C(C)C | 1.8 | 0.82 | – | – | –
CC(C)(C)c1ccc2c(=O)cc(-c3ccc(C(=O)O)cc3)oc2c1 | 0.0058 | 480 | – | – | –
CC1(C)CCC(C)(C)c2cc(C(=O)/C=C/c3ccc(C(=O)Cl)cc3)ccc21 | 0.52 | 3.3 | – | – | –
CC1(C)CCC(C)(C)c2cc(C(=O)/C=C/c3ccc(C(=O)O)c(O)c3)ccc21 | 0.88 | 1.7 | – | – | –
CCc1ccc(C(=O)/C=C/c2ccc(C(=O)O)cc2)cc1CC | 0.0083 | 170 | – | – | –
CC(C)(C)c1ccc(C(=O)/C=C/c2ccc(C(=O)O)cc2)cc1 | 0.039 | 28 | – | – | –
